Compounds with a hit are over-represented: about 2.1% of the library has one in this group of screens.
TNF death inh: TNF-alpha cell death inhibition in Jurkat FADD-/- cells. Jurkat FADD-/- TNF necroptosis rescue, ATP luminescence, 24 h; 0 = TNF only, 100 = no-TNF cells. activation (protection from cell death), % at 10 µM. 220,000 tested, 0.068% active;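 active = activation, meaning protection from cell death, of at least 50% relative to plate controls; inactive = activation below 50%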;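 also: necroptosis triggered by 40 ng/mL TNF-alpha added together with compound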
RanGTP-Imp inh: disruptors of Ran-importin-beta complex formation – biochemical, FRET, CFP-Ran, YFP-importin-beta, homogeneous, primary screen | cell-free CFP-Ran/YFP-importin-beta FRET ratio | inhibition, % (test concentration not listed) | 300,000 tested, 1.1% active;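 active = more than half of the replicate wells show a fall in the fluorescence ratio signal beyond about 16%, limit read from the data, passing the limit was not always enough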;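 also: 0% = DMSO wells and 100% = Ran loaded with GDP instead of GTP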
Runt-CBFb FRET: Runt domain-CBFb interaction inhibition; Cerulean-Runt/Venus-CBFb FRET ratio 530/480, 1 h; inhibition, % at 20 µM; AID 1496; 220,000 tested, 0.46% active; Q01196+Q13951;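 active = inhibition over about 50% at 20 µM in the single-dose screen, limit read from the data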;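 also: 0% = DMSO wells and 100% = excess unlabeled CBFb competitor control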
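Schedule: protein complex preformed 1 h, compound exposure 1 h, room temperature, dark; test system: Cerulean-labeled Runt domain protein; amount: 100 nM per protein; buffer or medium: Tris 50 mM pH 7.5, KCl, K2SO4, 0.01% BSA; read-out: loss of energy transfer signal; detection: FRET fluorescence; controls: 5 µM unlabeled CBFb as full-inhibition high control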
Hck-Nef inh: human Hck-Nef kinase inhibition | 220,000 tested, 0.68% active | Recombinant Hck-YEEI plus Nef, Z-Lyte FRET kinase assay | AID 463187 | inhibition, % at 20 µM | P08631;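 active = Hck-Nef kinase inhibition above about 50%, limit read from the data; inactive = inhibition below that limit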;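 also: 0% = DMSO with Hck plus Nef and 100% = Hck alone without Nef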
Target sequence (P08631 whole entry, looked up): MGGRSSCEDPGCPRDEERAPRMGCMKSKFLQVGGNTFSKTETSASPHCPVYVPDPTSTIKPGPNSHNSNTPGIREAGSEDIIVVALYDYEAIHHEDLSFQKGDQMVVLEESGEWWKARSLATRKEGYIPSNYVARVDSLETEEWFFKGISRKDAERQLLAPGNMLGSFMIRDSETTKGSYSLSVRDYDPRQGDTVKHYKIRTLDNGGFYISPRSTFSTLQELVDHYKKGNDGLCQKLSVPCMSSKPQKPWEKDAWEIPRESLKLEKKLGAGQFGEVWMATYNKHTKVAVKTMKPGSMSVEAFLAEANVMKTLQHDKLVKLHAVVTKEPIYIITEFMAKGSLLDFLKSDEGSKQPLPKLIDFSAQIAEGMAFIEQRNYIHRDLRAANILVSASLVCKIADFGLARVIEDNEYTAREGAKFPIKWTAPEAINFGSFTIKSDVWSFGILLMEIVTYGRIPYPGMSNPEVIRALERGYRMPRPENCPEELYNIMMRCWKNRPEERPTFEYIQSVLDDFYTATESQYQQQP
Runt-SMMHC FRET: blocks binding of human RUNX1 Runt domain to CBFb-SMMHC | Cerulean-Runt/Venus-CBFb-SMMHC FRET ratio 530/480, 1 h | inhibition, % at 20 µM | Q01196+Q13951 | AID 1434 | 220,000 tested, 0.74% active;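 active = mean inhibition across duplicate retests at 20 µM reaching about 50%, limit read from the data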;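 also: 0% = DMSO wells and 100% = wells with excess untagged CBFb-SMMHC; inhibitors lower the FRET ratio by blocking Runt binding to CBFb-SMMHC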
zVAD death inh: L929 zVAD cell death inhibition; L929 zVAD necroptosis rescue, ATP luminescence, 24 h; with zVAD 60 µM; viability rescue, % at 10 µM; 220,000 tested, 0.38% active;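 active = activation, scaled between plate controls, above about 75%, limit read from the data; inactive = activation under that limit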;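 also: 0% = zVAD with DMSO and 100% = DMSO alone without zVAD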
* hit, by the source's call; / = not tested or not shown.

SMILES	TNF death inh	RanGTP-Imp inh	Runt-CBFb FRET	Hck-Nef inh	Runt-SMMHC FRET	zVAD death inh
CN(C)CCCN(Cc1ccccc1)C(=S)Nc1ccc(OC(F)F)cc1	0	18*	-1	0	3	-1
CN(C)c1ccc(NC(=O)c2cc3c(=O)n4ccccc4nc3n2C)cc1	-1	3	/	2	/	0
Cc1ccc(NC2=CC(=O)CC(c3ccc(Cl)cc3)C2)cc1 (stereo unspecified)	1	35*	0	1	0	0
CCOc1ccc(/C=C2\CCCc3c2nc2ccccc2c3C(=O)O)cc1OC	/	29*	/	/	/	/
Cn1c(/C=C(\C#N)C(N)=S)ccc1-c1ccc(Br)cc1	-2	/	89*	14	92*	-1
O=C(COc1ccccc1Cl)Nc1ccc(C(=O)N2CCCCC2)cc1	/	-2	/	/	/	/
Cc1ccccc1NC(=O)CN1C(=O)S/C(=C\c2cccn2-c2cccc(C(=O)O)c2)C1=O	-1	3	4	9	2	0
CN(C)c1ccc(C2C3C(=O)NC(=O)C3ON2c2ccc(Cl)cc2)cc1 (stereo unspecified)	0	22*	6	-1	2	1
O=C(NNC(=O)c1cccc(-n2cnnn2)c1)c1ccccc1	0	0	1	11	0	3
COc1cc2c(cc1OC)C1(NCC2)C(=O)Nc2ccccc21 (stereo unspecified)	-2	0	-4	1	-7	0
CCN1CCc2c(sc(NC(=O)COc3ccccc3)c2C(=O)OC)C1	/	87*	/	/	/	/
Cc1cccn2c(=O)c3cc(C(=O)NCC4CCCO4)c(=N)n(CCc4ccccc4)c3nc12 (stereo unspecified)	/	176*	/	/	/	/
O=c1[nH]c(=O)c2nc(-c3ccc(Cl)cc3)cnc2[nH]1	-3	94*	20	5	/	2
COCCNC(=O)CSc1nc2cc(OC)c(OC)cc2c(=O)n1CCC1=CCCCC1	3	7	-1	1	0	0
CCCCCCc1cc2cc(S(=O)(=O)c3ccc(F)c(Cl)c3)c(=O)oc2cc1O	-4	130*	19	55*	63*	8
Cn1c(C(O)c2ccccc2)nc(Cl)c1Cl (stereo unspecified)	18	-2	0	3	0	3
Cn1nc(-c2ccc(Cl)cc2)c2cc(C(=O)NCCCN3CCOCC3)sc21	2	4	2	1	-3	18
Cc1ccc(C)c(-n2c(-c3ccco3)n[nH]c2=S)c1	/	15*	/	/	/	/
CC1CCN(Cc2cc(=O)oc3cc(O)c(Cl)cc23)CC1	/	118*	/	/	/	/
Cc1cccc(-n2cnc(C(=O)NNC(=S)Nc3ccc(Cl)cc3)c2)n1	-2	1	8	0	0	4
CN=Cc1sc2ccccc2c1O	-2	13	28	2	54	3
O=C(CN1CCN(Cc2ccccc2)CC1)N1CCCCCC1	0	6	0	23	-20	1
Cc1cccn2c(=O)c3cc(C(=O)NCCc4ccccc4)sc3nc12	/	0	/	/	/	/
CCCn1c(=N)c(S(=O)(=O)c2ccc(F)cc2)cc2c(=O)n3cccc(C)c3nc21	/	144*	/	/	/	/
CC(C)C(=O)OC/C(O)=C(\C#N)c1nc2ccccc2[nH]1	5	15*	4	26	15	43
O=C1C(=Nc2cccc(Cl)c2)CC(c2ccc(Cl)cc2)N1c1cccc(Cl)c1 (stereo unspecified)	2	-5	-1	11	0	1
Cc1nc2sccn2c(=O)c1S(=O)(=O)N1CCN(c2cccc(Cl)c2)CC1	/	-1	/	/	/	/

Screening data (PubChem)
